Reference: article PMC10951545 (Heliyon, 2024)
Where a SMILES comes first, the peptide text is derived from it. Bridges are numbered along the chain shown (N, C = ends). [ ]: non-standard residue; d: D form. The star is where a group is joined. X1 = CC[C@H](C)CCCCC(=O)*; Dab = NCC[C@H](N)C(=O)O

Experiments:
[1] = test system: ventilator-associated pneumonia caused by multidrug-resistant bacteria; experiment: Evaluation of clinical efficacy; format: in vivo, patients; details: control group (polymyxin B alone), n = 28
[2] = Complications; format: in vivo; details: number of patients (%)
Summary of the method: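 ICU patients with severe pulmonary infection were given IV polymyxin B sulfate as an approx. 1 h drip (loading 15,000 U/Kg, then 20,000 U/Kg/d in two doses), either alone or with CVVH (35 ml/kg/h, blood flow 200 ml/min). The incidence of skin pigmentation, nephrotoxicity and 28-day mortality was recorded per group, and the groups were compared.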

[3] = control group (polymyxin B alone), n = 28
[4] = observation group (polymyxin B + CRRT), n = 7

Q: For `CC[C@H](C)CCCCC(=O)N[C@@H](CCN)C(=O)N[C@H](C(=O)N[C@@H](CCN)C(=O)N[C@H]1CCNC(=O)[C@H]([C@@H](C)O)NC(=O)[C@H](CCN)NC(=O)[C@H](CCN)NC(=O)[C@H](CC(C)C)NC(=O)[C@@H](Cc2ccccc2)NC(=O)[C@H](CCN)NC1=O)[C@@H](C)O` [polymyxin B] (X1-[Dab]T[Dab][Dab][Dab][dF]L[Dab][Dab]T; lactam 4-C), which response rate [1] is on record?
A: The response rate was 50.00%.

Q: And the 28-day mortality [2, 3]?
A: The 28-day mortality was 8 (28.57).

Q: And the Nephrotoxicity [2, 3]?
A: Its Nephrotoxicity is 6 (21.43).

Q: And the Skin pigmentation [2, 3]?
A: Its Skin pigmentation is 3 (10.71).

Q: And the 28-day mortality [2, 4]?
A: The 28-day mortality was 4 (57.14).

Q: What about the Nephrotoxicity [2, 4] of the same compound?
A: Its Nephrotoxicity is 1 (14.29).

Q: And the Skin pigmentation [2, 4]?
A: The Skin pigmentation was 2 (28.57).
